Reference: publication PMC4832855 (Cancer Science, 2016)

Experiments:
[1] = test system: patients with advanced solid tumors; experiment: Phase I first-in-human study: safety, tolerability, DLT, MTD; format: in vivo
Summary of the method: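 Open-label 3+3 dose-escalation/de-escalation; oral once-daily dosing under overnight fasting for 28 days, 1-week observation, then continuous; AEs graded by CTCAE v3.0 with attribution; DLTs included grade 3 fasting hyperglycemia, grade 3 non-fasting hyperglycemia >4 h, grade 4 hyperglycemia, grade ≥2 cardiac toxicity, other grade ≥3 non-hematologic events, grade 4 neutropenia >7 days, grade 4 thrombocytopenia.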

[2] = test system: human sarcoma cell lines bearing the EWS/FLI‐1 chromosome translocation (TC‐71, SK‐N‐MC, SK‐ES‐1); experiment: Anti-proliferative activity; format: cell-based; conditions: 72 h
[3] = Pharmacokinetic study in mice, single oral dose; format: in vivo, mouse; conditions: for Mean area under the plasma concentration–time curve from time 0 to 24 h / Mean maximum plasma concentration: male SCID mice
Summary of the method: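 Single oral dose of 2, 10 or 20 mg/kg to male mice; plasma sampled over 0–24 h; Cmax, Tmax, elimination half-life and AUC0–24 reported as mean ± SD, n = 3.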

SCID mice = experiment: Hyperglycemia and hyperinsulinemia in mice; format: in vivo, mouse; conditions: oral 10, 20, 40, 80 mg/kg
Met = Met (Homo sapiens, UniProt P08581); experiment: Kinase inhibition profiling at 100 nmol/L; format: biochemical; conditions: read-out: Inhibition at 100 nmol/L
Lck = Lck (Homo sapiens, UniProt P06239); experiment: Kinase inhibition profiling at 100 nmol/L; format: biochemical; conditions: read-out: Inhibition at 100 nmol/L
[4] = test system: HT‐29/GFP colon cancer xenograft; experiment: HT-29/GFP xenograft model; format: in vivo, mouse; conditions: 40 mg/kg orally once daily for 14 days, SCID mice
[5] = ref Kyowa Hakko Kirin Co., Ltd, Tokyo, unpublished data; cited from earlier work
[6] = test system: HT‐29/GFP human colon cancer cells; experiment: Flow cytometric cell cycle analysis; format: cell-based
AurA = AurA (Homo sapiens, UniProt O14965); experiment: Kinase inhibition profiling at 100 nmol/L; format: biochemical
[7] = test system: IGF‐1‐induced tyrosine phosphorylation of IGF‐R in HT‐29/GFP xenograft; experiment: In vivo signal transduction assay; parameters: species or system mouse; conditions: 40 mg/kg oral, 2 hours before IGF-1
[8] = male, SCID, mouse, plasma, po, 20 mg/kg

Sequence of AurA (O14965 whole entry): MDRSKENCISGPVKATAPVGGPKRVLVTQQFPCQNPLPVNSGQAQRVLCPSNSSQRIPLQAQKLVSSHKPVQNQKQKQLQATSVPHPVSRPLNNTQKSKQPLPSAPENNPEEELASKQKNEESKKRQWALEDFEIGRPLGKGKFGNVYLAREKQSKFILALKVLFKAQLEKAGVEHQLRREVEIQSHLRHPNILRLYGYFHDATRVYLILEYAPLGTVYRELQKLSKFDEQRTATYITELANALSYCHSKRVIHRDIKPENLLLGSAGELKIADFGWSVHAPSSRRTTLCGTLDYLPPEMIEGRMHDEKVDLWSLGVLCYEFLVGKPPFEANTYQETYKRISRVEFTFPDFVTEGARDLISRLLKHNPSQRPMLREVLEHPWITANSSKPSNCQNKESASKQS
Sequence of Met (P08581 25-1390): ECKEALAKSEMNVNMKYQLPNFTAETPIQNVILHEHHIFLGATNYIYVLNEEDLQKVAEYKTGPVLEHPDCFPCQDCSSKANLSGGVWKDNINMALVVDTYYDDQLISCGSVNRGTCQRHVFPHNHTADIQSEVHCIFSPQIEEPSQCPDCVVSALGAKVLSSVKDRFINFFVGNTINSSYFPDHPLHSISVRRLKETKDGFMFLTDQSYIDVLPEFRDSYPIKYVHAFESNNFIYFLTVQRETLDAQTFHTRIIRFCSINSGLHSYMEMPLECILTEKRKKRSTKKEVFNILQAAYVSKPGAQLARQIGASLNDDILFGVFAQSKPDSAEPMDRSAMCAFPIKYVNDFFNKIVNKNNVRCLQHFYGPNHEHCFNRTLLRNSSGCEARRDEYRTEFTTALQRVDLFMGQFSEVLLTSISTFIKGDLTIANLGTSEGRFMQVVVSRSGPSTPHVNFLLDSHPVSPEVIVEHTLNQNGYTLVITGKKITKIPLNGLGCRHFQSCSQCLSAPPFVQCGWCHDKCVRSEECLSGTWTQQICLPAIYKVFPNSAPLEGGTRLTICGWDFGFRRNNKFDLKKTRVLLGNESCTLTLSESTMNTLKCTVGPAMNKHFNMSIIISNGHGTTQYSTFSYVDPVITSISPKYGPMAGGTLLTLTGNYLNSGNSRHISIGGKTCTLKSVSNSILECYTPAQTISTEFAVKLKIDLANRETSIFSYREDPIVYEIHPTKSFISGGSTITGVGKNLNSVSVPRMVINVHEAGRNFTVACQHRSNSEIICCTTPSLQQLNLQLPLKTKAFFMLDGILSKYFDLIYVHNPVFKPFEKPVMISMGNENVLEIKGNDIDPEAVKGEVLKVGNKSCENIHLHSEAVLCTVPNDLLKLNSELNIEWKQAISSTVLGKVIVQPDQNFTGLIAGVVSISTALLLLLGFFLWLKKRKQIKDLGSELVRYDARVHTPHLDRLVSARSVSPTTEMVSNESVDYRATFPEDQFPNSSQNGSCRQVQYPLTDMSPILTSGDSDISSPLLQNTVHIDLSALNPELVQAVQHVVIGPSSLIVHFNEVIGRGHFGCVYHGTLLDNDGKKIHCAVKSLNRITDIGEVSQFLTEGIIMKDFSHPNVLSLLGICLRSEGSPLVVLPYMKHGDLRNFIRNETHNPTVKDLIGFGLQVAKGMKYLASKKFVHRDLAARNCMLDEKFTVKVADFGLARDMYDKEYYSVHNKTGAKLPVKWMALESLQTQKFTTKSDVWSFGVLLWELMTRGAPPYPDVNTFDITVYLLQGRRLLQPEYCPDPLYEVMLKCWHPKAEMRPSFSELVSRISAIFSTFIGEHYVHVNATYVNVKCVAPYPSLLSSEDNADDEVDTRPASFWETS
Sequence of Lck (P06239 whole entry): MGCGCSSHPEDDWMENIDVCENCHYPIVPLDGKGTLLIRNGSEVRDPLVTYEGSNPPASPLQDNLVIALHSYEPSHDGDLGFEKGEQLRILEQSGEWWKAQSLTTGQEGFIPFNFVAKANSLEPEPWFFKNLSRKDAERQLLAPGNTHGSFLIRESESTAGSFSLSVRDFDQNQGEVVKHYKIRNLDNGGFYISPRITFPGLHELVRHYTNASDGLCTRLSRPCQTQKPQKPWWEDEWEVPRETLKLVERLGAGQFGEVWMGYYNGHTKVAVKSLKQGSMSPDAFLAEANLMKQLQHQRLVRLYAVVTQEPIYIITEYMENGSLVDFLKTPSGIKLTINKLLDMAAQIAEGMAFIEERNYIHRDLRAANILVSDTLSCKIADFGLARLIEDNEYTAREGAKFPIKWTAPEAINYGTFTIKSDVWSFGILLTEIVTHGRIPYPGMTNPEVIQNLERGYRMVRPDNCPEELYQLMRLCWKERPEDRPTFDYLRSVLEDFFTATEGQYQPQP

Structure (SMILES): Cc1ccsc1C(=O)Nc1cc(CN2CCN(C(=O)CO)CC2)ccc1/C=C/c1n[nH]c2ccccc12 [KW‐2450]
- Nausea, treatment‐related, Grade 3 ([1]; 50 mg/day (n = 6)): 0 (0.0) No. of patients (%)
- Pain, treatment‐related, Grade 1–2 ([1]; 50 mg/day (n = 6)): 2 (33.3) No. of patients (%)
- Pain, treatment‐related, Grade 3 ([1]; 50 mg/day (n = 6)): 0 (0.0) No. of patients (%)
- Rash, treatment‐related, Grade 1–2 ([1]; 50 mg/day (n = 6)): 0 (0.0) No. of patients (%)
- Rash, treatment‐related, Grade 3 ([1]; 50 mg/day (n = 6)): 0 (0.0) No. of patients (%)
- Vomiting, treatment‐related, Grade 1–2 ([1]; 50 mg/day (n = 6)): 1 (16.7) No. of patients (%)
- Vomiting, treatment‐related, Grade 3 ([1]; 50 mg/day (n = 6)): 0 (0.0) No. of patients (%)
- Patients with dose‐limiting toxicity ([1]; 50 mg/day, two of six patients, grade 3 non‐fasting hyperglycemia): 33.3%
- Anorexia, treatment‐related, Grade 1–2 ([1]; Total (n = 13)): 2 (15.4) No. of patients (%)
- Anorexia, treatment‐related, Grade 3 ([1]; Total (n = 13)): 0 (0.0) No. of patients (%)
- Constipation, treatment‐related, Grade 1–2 ([1]; Total (n = 13)): 2 (15.4) No. of patients (%)
- Constipation, treatment‐related, Grade 3 ([1]; Total (n = 13)): 0 (0.0) No. of patients (%)
- Decreased appetite, treatment‐related, Grade 1–2 ([1]; Total (n = 13)): 3 (23.1) No. of patients (%)
- Decreased appetite, treatment‐related, Grade 3 ([1]; Total (n = 13)): 0 (0.0) No. of patients (%)
- Diarrhea, treatment‐related, Grade 1–2 ([1]; Total (n = 13)): 2 (15.4) No. of patients (%)
- Diarrhea, treatment‐related, Grade 3 ([1]; Total (n = 13)): 0 (0.0) No. of patients (%)
- Dizziness, treatment‐related, Grade 1–2 ([1]; Total (n = 13)): 3 (23.1) No. of patients (%)
- Dizziness, treatment‐related, Grade 3 ([1]; Total (n = 13)): 0 (0.0) No. of patients (%)
- Fatigue, treatment‐related, Grade 1–2 ([1]; Total (n = 13)): 8 (61.5) No. of patients (%)
- Fatigue, treatment‐related, Grade 3 ([1]; Total (n = 13)): 0 (0.0) No. of patients (%)
- Hyperglycemia, treatment‐related, Grade 1–2 ([1]; Total (n = 13)): 3 (23.1) No. of patients (%)
- Hyperglycemia, treatment‐related, Grade 3 ([1]; Total (n = 13)): 2 (15.4) No. of patients (%)
- Mucosal inflammation, treatment‐related, Grade 1–2 ([1]; Total (n = 13)): 2 (15.4) No. of patients (%)
- Mucosal inflammation, treatment‐related, Grade 3 ([1]; Total (n = 13)): 0 (0.0) No. of patients (%)
- Nausea, treatment‐related, Grade 1–2 ([1]; Total (n = 13)): 6 (46.2) No. of patients (%)
- Nausea, treatment‐related, Grade 3 ([1]; Total (n = 13)): 0 (0.0) No. of patients (%)
- Pain, treatment‐related, Grade 1–2 ([1]; Total (n = 13)): 2 (15.4) No. of patients (%)
- Pain, treatment‐related, Grade 3 ([1]; Total (n = 13)): 0 (0.0) No. of patients (%)
- Vomiting, treatment‐related, Grade 1–2 ([1]; Total (n = 13)): 2 (15.4) No. of patients (%)
- Vomiting, treatment‐related, Grade 3 ([1]; Total (n = 13)): 0 (0.0) No. of patients (%)
- Maximum tolerated dose (MTD) ([1]; once daily orally, continuous): 37.5 mg
- Recommended phase II dose (RP2D) ([1]; oral, once daily): 37.5 mg/day
- GI50 [2]: 3.2 to 11 nM
- Mean area under the plasma concentration–time curve from time 0 to 24 h ([3]; oral 2 mg/kg): 136 ng/h/mL
- Mean maximum plasma concentration ([3]; oral 2 mg/kg): 37.4 ng/mL
- Mean area under the plasma concentration–time curve from time 0 to 24 h ([3]; oral 10 mg/kg): 1320 ng/h/mL
- Mean maximum plasma concentration ([3]; oral 10 mg/kg): 568 ng/mL
- Mean area under the plasma concentration–time curve from time 0 to 24 h ([3]; oral 20 mg/kg): 3190 ng/h/mL
- Mean maximum plasma concentration ([3]; oral 20 mg/kg): 1510 ng/mL
- Tmax [3, 8]: 0.25 to 1 h
- half-life [3, 8]: 3.71 to 3.99 h
- Plasma glucose level (SCID mice): elevated levels
- Plasma insulin level (SCID mice): elevated levels
- inhibition at 0.1 µM (Met): 33.8%
- inhibition at 0.1 µM (Lck): 33.7%
- In vivo growth inhibitory activity [4]: modest in vivo growth inhibitory activity
- Protein bound [5]: 98.5–99.0%
- Cell cycle distribution ([6]; higher concentrations of 1200 and 2000 nmol/L): G1 and G2/M phase accumulations
- Cell cycle distribution ([6]; lower concentrations of 120 and 400 nmol/L): G1 phase accumulation
- Inhibition at 100 nmol/L (AurA; AurA, 100 nmol/L): 99.5%
- inhibition at 0.1 µM (AurA; read-out: Inhibition at 100 nmol/L, AurA, 100 nmol/L): > 90%
- Inhibition of in vivo IGF‐1‐induced tyrosine phosphorylation of IGF‐R [7]: inhibited
